Each structure is given as a SMILES string. Calls of active or inactive are those of the source.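 The calls were made as follows, unless noted: active = inhibition above 20% together with a positive visual image hit; inconclusive = visual image hit but inhibition not above 20%; inactive = no visual image hit.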

The nature of experiment [1]: inhibitors of TNFa-induced NFkB p65 translocation, primary screen, imaging, HUVEC, MLSMR starter and 10KST1 sets (AID 438).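 Also: compound added about 3h40 before a 20 min TNFalpha stimulation.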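 As to inhibition: signal is the nuclear over cytoplasmic p65 intensity ratio per well.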 The conditions noted are these: HUVEC TNFa-induced p65 nuclear translocation; cell count: measured here: nuclei count (cytotoxicity indicator), at 2.08 µM; inhibition: at 2 µM, stronger effect = higher value, 0% TNFa-plus-vehicle, 100% no-TNFa wells.
Experiment [2] in a line: endothelial E-selectin expression blockers – imaging, HUVEC, immunofluorescence, MLSMR starter and 10KST1 sets, primary screen (AID 487;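 active = visually confirmed hit in the image check and inhibition above 20%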;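 as to inhibition: signal is fraction of cell area covered by stained E-selectin grains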;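 as to nuclei count: 100% = median nuclei count of all wells on the same plate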). The conditions noted are these: HUVEC TNFalpha-induced E-selectin immunofluorescence imaging, at 2 µM; inhibition: stronger effect = higher value; nuclei count: measured here: cell number, toxicity.
Experiment [3] is described as follows: Primary imaging screen for DUSP6 inhibitors that restore phospho-Erk in transfected HeLa cells, chemical complementation (AID 609;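 active = compounds giving at least 50% inhibition in the cell-based MKP-3 phosphatase rescue imaging test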;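 as to inhibition: phospho-Erk level distribution per well compared with pooled transfected vehicle control wells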). Particulars: HeLa MKP-3 transfected, phospho-Erk imaging KS statistic, at 10 µM, cells stimulated with TPA for 15 min.
The target of experiment [4] is Dual specificity protein phosphatase 6 (Homo sapiens) (UniProt Q16828). Described as above. Particulars: HeLa MKP-3 transfected, phospho-Erk imaging KS statistic; at 10 µM; stronger effect = higher value; cells stimulated with TPA for 15 min.
For experiment [5], the target named is Voltage-gated potassium channel subunit beta-2 (Rattus norvegicus) (UniProt P62483). Briefly: inhibitors of rat Kvbeta2 reductase activity – biochemical, NADPH fluorescence, primary screen (AID 622;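 active = fluorescence slope higher than the sample average by over 3 SD, cut at about -0.22 in these data, passing the limit was not always enough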;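 also: slope of raw intensity against log time taken from 70 to 1610 s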). Particulars: recombinant KvBeta, 4-cyanobenzaldehyde reduction, at 10 µM, stronger effect = higher value.
Experiment [6] shares this target. Nature of the experiment: enhancers of rat Kvbeta2 NADPH turnover – biochemical, NADPH fluorescence, primary screen (AID 623;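 active = NADPH fluorescence slope more negative than the mean of all samples by about 3 SD, 99.7% confidence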;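 also: fluorescence intensity change per second fitted from 20 to 320 s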). The conditions noted are these: Recombinant KvBeta, NADPH fluorescence decrease slope, 10 min; at 10 µM; stronger effect = lower value.
In experiment [7] the target is Alpha-2C adrenergic receptor (Homo sapiens) (UniProt P18825). Nature of the experiment: compounds altering alpha2C-coupled GIRK flux – cell-based, HEK293 alpha2C/GIRK1/2, thallium flux, primary screen (AID 624;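 active = fluorescence slope after compound addition differing from the mean of all screened samples at 99.7% confidence, in either direction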;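 also: slope of fluorescence ratio to pre-addition baseline per second over 15 to 24 s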). The conditions noted are these: thallium flux BTC fluorescence, at 10 µM, actives lie on both sides.
The nature of experiment [8]: inhibitors of larval lipid processing in zebrafish, primary screen, whole organism, PED6 fluorescence, gall bladder and intestine (AID 686;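 active = a full or partial loss of lipid-probe fluorescence in the fish gall bladder, intestine or both, judged by eye; inactive = no fluorescence loss, or compound toxic to the fish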;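 also: larvae 5 to 7 days old with five fish per well; signal comes from phospholipase A2 cleavage of quenched PED6 carried via bile; overnight exposure to compound and PED6 before scoring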). The conditions noted are these: Zebrafish larvae PED6 lipid processing, fluorescence scoring; screened at 20 µM (by protocol). Summed up:
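Doses: 20 µM single dose. Test system: live zebrafish larvae aged 5-7 days, whole organism. Quantity: five larvae per well. Measured by: By-eye fluorescence microscopy. Reagent: ingested quenched lipid PED6 at 100 nM. Read-out: visual per-well fluorescence inhibition score. Times: overnight exposure of larvae to compound plus PED6.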

The nature of experiment [9]: loss of swimming-algae plug formation – whole organism, Chlamydomonas reinhardtii, WT vs cilia-less mutant, absorbance, 96-well, primary screen (AID 463189;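 active = inhibition at or above 50% relative to wild type and mutant plate controls; inactive = inhibition below 50%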;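 also: 0% = wild type cc124 cells in DMSO and 100% = ciliumless bld1 mutant cells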). Particulars: Chlamydomonas reinhardtii gravitaxis, OD600 absorbance, 2 days; at 10 µM; stronger effect = higher value.
[10] abbreviates: measured here: cell density z-score.
Where [11] appears, read: measured here: nuclear c-Myc green intensity z-score.
The mark [12] stands for this setting: measured here: nuclear pErk red intensity z-score, stronger effect = higher value.

Alpha-2C adrenergic receptor (Homo sapiens), sequence (P18825 whole entry, looked up): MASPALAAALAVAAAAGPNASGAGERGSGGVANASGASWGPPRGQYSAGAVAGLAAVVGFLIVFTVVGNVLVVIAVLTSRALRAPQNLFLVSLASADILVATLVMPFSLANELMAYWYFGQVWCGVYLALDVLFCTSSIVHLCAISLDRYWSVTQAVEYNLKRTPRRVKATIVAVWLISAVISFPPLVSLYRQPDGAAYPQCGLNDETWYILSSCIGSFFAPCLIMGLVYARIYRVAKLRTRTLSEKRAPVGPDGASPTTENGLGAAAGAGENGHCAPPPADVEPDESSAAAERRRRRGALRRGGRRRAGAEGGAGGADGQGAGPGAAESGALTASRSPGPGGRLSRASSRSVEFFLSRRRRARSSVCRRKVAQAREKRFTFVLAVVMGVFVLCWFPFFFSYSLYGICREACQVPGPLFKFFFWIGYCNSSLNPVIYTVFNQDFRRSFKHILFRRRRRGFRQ
Voltage-gated potassium channel subunit beta-2 (Rattus norvegicus), sequence (P62483 whole entry, looked up): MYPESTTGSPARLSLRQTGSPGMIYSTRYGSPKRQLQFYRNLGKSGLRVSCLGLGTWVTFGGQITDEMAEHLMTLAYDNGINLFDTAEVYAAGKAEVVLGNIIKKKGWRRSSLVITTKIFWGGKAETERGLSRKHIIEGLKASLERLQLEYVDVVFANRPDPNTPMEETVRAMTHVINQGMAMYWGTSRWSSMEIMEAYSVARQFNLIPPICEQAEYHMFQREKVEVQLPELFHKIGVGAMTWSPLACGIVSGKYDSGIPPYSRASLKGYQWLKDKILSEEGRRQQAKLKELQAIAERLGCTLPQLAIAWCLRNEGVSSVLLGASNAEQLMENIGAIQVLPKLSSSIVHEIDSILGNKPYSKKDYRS
Dual specificity protein phosphatase 6 (Homo sapiens), sequence (Q16828 whole entry, looked up): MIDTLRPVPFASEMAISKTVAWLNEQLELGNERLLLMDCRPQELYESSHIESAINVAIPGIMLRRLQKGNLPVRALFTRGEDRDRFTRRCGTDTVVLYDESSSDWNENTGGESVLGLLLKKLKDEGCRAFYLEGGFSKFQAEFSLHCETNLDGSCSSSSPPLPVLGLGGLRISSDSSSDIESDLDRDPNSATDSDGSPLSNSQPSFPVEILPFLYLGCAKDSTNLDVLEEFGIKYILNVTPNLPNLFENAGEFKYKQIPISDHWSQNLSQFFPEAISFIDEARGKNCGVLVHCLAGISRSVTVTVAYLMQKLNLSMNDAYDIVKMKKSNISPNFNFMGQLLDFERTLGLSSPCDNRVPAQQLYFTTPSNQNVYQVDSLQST

The inhibition is the drop in the measured response relative to a control, in per cent. Regarding `Cc1occc1C(=O)OCC(=O)Nc1ccc(F)cc1`, the cell count in experiment [1] is 527. The inhibition in experiment [1] is -1.1% (inactive); in [2], -31.2% (inactive); in experiment [4] it was 29.3% (inactive); in experiment [9], 1.09% (inactive). The same compound returned a nuclei count in experiment [2] of 113%. For the same compound, the z-score in [3] (setting [10]) was -1.12; in experiment [3] (setting [11]), -1.15; in experiment [3] (setting [12]), 1.8. Also, in [5], the fluorescence slope was -0.56 (inactive). Further, the NADPH fluorescence slope in experiment [6] is -4.4e-05 (inactive). Besides, in [7], the slope was 0.00567 (inactive). The outcome in experiment [8] was inactive.
With `COc1ccccc1N1CCN(C(=O)c2c(C)cc(=O)oc2C)CC1`, the cell count in experiment [1] came to 275. Further, the inhibition in [1] is -1.5% (inactive); in experiment [2] it was -18.9% (inactive); in experiment [4], 11.4% (inactive); in [9] it was -9.22% (inactive). The compound further registered a nuclei count in [2] of 95.9%. Further, the z-score was -0.53 in experiment [3] (setting [10]), 2.24 in experiment [3] (setting [11]) and -0.762 in [3] (setting [12]). The fluorescence slope in experiment [5] was -0.461 (inactive). The NADPH fluorescence slope in experiment [6] is -8.2e-05 (inactive). The slope in experiment [7] is 0.00477 (inactive). The call in experiment [8] was inactive.
Turning to `CCCCc1c(C)nn(-c2nnc3c4ccccc4n(C)c3n2)c1C`, the cell count in [1] turned out to be 575. Besides, the inhibition in experiment [1] was -12.6% (inactive); in experiment [2], -37.2% (inactive); in [4], 7.73% (inactive); in experiment [9], 21.4% (inactive). In experiment [2], the nuclei count is 161%. The z-score in [3] (setting [10]) was -0.575; in [3] (setting [11]), 2.07; in [3] (setting [12]) it was -0.403. For the same compound, the fluorescence slope in experiment [5] is -0.48 (inactive). Further, the NADPH fluorescence slope in experiment [6] is -5.6e-05 (inactive). Moreover, in experiment [7], the slope was 0.00441 (inactive). Also, the compound was called inactive in experiment [8].
In the case of `N#CC12CCCCC1CC1CCCCC1(C#N)N2Cc1ccccn1` (centres undefined), the cell count in [1] stood at 372. The inhibition is -4.4% (inactive) in [1], -22.3% (inactive) in experiment [2], -3.98% (inactive) in [4] and -3.05% (inactive) in [9]. Moreover, in experiment [2], the nuclei count worked out at 86.1%. Moreover, the figures for the z-score in experiment [3] (setting [10]), in experiment [3] (setting [11]) and in [3] (setting [12]) were 0.309, 0.731 and -1.95, respectively. Besides, the fluorescence slope in experiment [5] was -0.46 (inactive). In experiment [6], the NADPH fluorescence slope is -0.000337 (inactive). Further, the slope in experiment [7] is 0.0048 (inactive). For the same compound, in [8], the outcome was inactive.
With `CC(C)Oc1ccc(C(=O)CCN2CCCCC2)cc1`, in experiment [1], the cell count is 457. The inhibition in [1] is 6.5% (inactive); in [2], -349% (inactive); in [4], -10.6% (inactive); in experiment [9], 139% (active). The same compound yielded a nuclei count in experiment [2] of 163%. For the same compound, the z-score in experiment [3] (setting [10]) is 0.309; in experiment [3] (setting [11]), -0.269; in experiment [3] (setting [12]), -0.0861. The fluorescence slope in experiment [5] is -0.258 (inactive). In addition, the NADPH fluorescence slope in experiment [6] is 2.6e-05 (inactive). Besides, the slope in experiment [7] is 0.00524 (inactive). In experiment [8], the compound was classed as inactive.
On to `COc1ccccc1-n1c(=O)c2c3c(sc2n2c(SC)nnc12)CCC3`, for which the cell count in experiment [1] was determined as 612. Further, the inhibition in [1] is -29% (inactive); in experiment [2], -100% (inactive); in experiment [4], -0.608% (inactive); in experiment [9] it was 16.5% (inactive). This compound also came in with a nuclei count in [2] of 169%. Besides, the z-score in experiment [3] (setting [10]) is -1.08; in experiment [3] (setting [11]) it was -0.0482; in experiment [3] (setting [12]), 1.7. The fluorescence slope in experiment [5] was -0.367 (inactive). Further, the NADPH fluorescence slope in experiment [6] is -5.4e-05 (inactive). In experiment [7], the slope was 0.00462 (inactive). Further, the result in [8] was inactive.
Regarding `CCOc1cccc(-c2nnc3sc(COc4ccccc4)nn23)c1`, the cell count in experiment [1] is 537. Also, the inhibition was -7.5% (inactive) in experiment [1], 40.9% (inactive) in experiment [2], -4.27% (inactive) in [4] and 17.6% (inactive) in experiment [9]. In experiment [2], this compound registered a nuclei count of 91.9%. Further, the results for the z-score in [3] (setting [10]), in experiment [3] (setting [11]) and in experiment [3] (setting [12]) were 1.73, -0.94 and -0.568, respectively. Also, the fluorescence slope in experiment [5] is -0.433 (inactive). The NADPH fluorescence slope in [6] was -9.6e-05 (inactive). The slope in experiment [7] was 0.00533 (inactive). In addition, in experiment [8], the result was inactive.
Regarding `Cc1nc2c(=O)n(C)c(=O)[nH]c2n1Cc1ccccc1`, the cell count in experiment [1] turned out to be 465. For the same compound, the inhibition in [1] is 3.5% (inactive); in experiment [2], -59.5% (inactive); in experiment [4] it was -4.7% (inactive); in experiment [9], -5.62% (inactive). This compound also had a nuclei count in experiment [2] of 153%. For the same compound, the z-score in [3] (setting [10]) was determined as 0.739; in experiment [3] (setting [11]), 0.0972; in experiment [3] (setting [12]), 1.29. Moreover, the fluorescence slope in experiment [5] was -0.394 (inactive). Further, in experiment [6], the NADPH fluorescence slope is -4.2e-05 (inactive). Also, in experiment [7], the slope is 0.00601 (inactive). Besides, in [8], the compound was classed as inactive.
As to `Cc1cc(=O)[nH]c(SCC(=O)c2ccccc2)c1C#N`, in experiment [1], the cell count was 391. Further, the inhibition is -0.9% (inactive) in [1], 1.9% (inactive) in experiment [2], 13.4% (inactive) in experiment [4] and -2.65% (inactive) in experiment [9]. In experiment [2], this compound had a nuclei count of 168%. The z-score is 2.74 in experiment [3] (setting [10]), -1.01 in experiment [3] (setting [11]) and -0.58 in [3] (setting [12]). In addition, the fluorescence slope in [5] is -0.41 (inactive). Also, in [6], the NADPH fluorescence slope is -0.000133 (inactive). Further, the slope in experiment [7] is 0.00479 (inactive). For the same compound, the compound was called inactive in experiment [8].
Turning to `CC(=O)c1ccc(O)c(CO)c1`, the cell count in experiment [1] stood at 639. Moreover, the inhibition was -20.9% (inactive) in experiment [1], -32.3% (inactive) in experiment [2], 4.37% (inactive) in [4] and -12.4% (inactive) in experiment [9]. This compound displayed a nuclei count in experiment [2] of 101%. Further, the z-score in experiment [3] (setting [10]) was -0.0166; in experiment [3] (setting [11]) it was 0.525; in experiment [3] (setting [12]), -0.493. Also, in experiment [5], the fluorescence slope was -0.463 (inactive). Besides, in experiment [6], the NADPH fluorescence slope is -1.1e-05 (inactive). Besides, in [7], the slope was 0.00706 (inactive). For the same compound, the call in experiment [8] was inactive.
Consider `Cc1ccc2[nH]c3c(N4CCN(Cc5ccccc5)CC4)ncnc3c2c1`, for which the cell count in experiment [1] is 328. Besides, the inhibition is -7.3% (inactive) in experiment [1], -11.9% (inactive) in experiment [2], 10.5% (inactive) in experiment [4] and 38.4% (inactive) in experiment [9]. In [2], this compound registered a nuclei count of 148%. Also, the z-score was 0.594 in experiment [3] (setting [10]), 0.553 in experiment [3] (setting [11]) and -0.309 in experiment [3] (setting [12]). The fluorescence slope in experiment [5] was -0.403 (inactive). Also, in experiment [6], the NADPH fluorescence slope was -0.000135 (inactive). Besides, the slope in experiment [7] is 0.00442 (inactive). Also, the outcome in experiment [8] is “inactive; toxic”.
As for `COc1ccccc1N(O)C1CC(=O)N(c2ccc(Br)cc2)C1=O` (centres undefined), in experiment [1], the cell count worked out at 351. Besides, the inhibition in experiment [1] was 4% (inactive); in [2] it was 46% (inactive); in experiment [4], -2.59% (inactive); in experiment [9] it was 37.8% (inactive). The nuclei count in [2] stood at 74.7%. For the same compound, the z-score in [3] (setting [10]) is -0.0216; in [3] (setting [11]), 1.1; in experiment [3] (setting [12]), 0.319. Besides, the fluorescence slope in experiment [5] was -0.415 (inactive). In addition, the NADPH fluorescence slope in experiment [6] was -4.4e-05 (inactive). Moreover, the slope in experiment [7] was 0.00547 (inactive). Besides, in [8], the outcome was inactive.
As to `Cc1cccc(C)c1OCC(O)CNS(=O)(=O)c1ccccc1C(=O)N1CCCCC1` (centres undefined), the cell count in experiment [1] was found to be 512. Further, the inhibition is 5.4% (inactive) in experiment [1], -148% (inactive) in experiment [2], -3.95% (inactive) in experiment [4] and -6.87% (inactive) in experiment [9]. Moreover, in experiment [2], the nuclei count is 171%. The z-score in experiment [3] (setting [10]) is -0.797; in experiment [3] (setting [11]), 2.33; in experiment [3] (setting [12]), 0.877. Also, the fluorescence slope in [5] was -0.36 (inactive). In addition, in experiment [6], the NADPH fluorescence slope was -7e-05 (inactive). Further, in [7], the slope was 0.00455 (inactive). In addition, the result in experiment [8] was inactive.

The record behind these values is PubChem BioAssay.
